Laboratory results published in article PMC2875079 (Journal of medicinal chemistry, 2010).

Legend:
[1] = molecular target: T1, diacylglycerol kinase type δ1 (Homo sapiens, UniProt Q16760); assay: Specificity test at recombinant diacylglycerol kinase type δ1; type: biochemical; settings: at concentrations up to 100 μM
T1 sequence (Q16760 1-1170 isoform Q16760-2): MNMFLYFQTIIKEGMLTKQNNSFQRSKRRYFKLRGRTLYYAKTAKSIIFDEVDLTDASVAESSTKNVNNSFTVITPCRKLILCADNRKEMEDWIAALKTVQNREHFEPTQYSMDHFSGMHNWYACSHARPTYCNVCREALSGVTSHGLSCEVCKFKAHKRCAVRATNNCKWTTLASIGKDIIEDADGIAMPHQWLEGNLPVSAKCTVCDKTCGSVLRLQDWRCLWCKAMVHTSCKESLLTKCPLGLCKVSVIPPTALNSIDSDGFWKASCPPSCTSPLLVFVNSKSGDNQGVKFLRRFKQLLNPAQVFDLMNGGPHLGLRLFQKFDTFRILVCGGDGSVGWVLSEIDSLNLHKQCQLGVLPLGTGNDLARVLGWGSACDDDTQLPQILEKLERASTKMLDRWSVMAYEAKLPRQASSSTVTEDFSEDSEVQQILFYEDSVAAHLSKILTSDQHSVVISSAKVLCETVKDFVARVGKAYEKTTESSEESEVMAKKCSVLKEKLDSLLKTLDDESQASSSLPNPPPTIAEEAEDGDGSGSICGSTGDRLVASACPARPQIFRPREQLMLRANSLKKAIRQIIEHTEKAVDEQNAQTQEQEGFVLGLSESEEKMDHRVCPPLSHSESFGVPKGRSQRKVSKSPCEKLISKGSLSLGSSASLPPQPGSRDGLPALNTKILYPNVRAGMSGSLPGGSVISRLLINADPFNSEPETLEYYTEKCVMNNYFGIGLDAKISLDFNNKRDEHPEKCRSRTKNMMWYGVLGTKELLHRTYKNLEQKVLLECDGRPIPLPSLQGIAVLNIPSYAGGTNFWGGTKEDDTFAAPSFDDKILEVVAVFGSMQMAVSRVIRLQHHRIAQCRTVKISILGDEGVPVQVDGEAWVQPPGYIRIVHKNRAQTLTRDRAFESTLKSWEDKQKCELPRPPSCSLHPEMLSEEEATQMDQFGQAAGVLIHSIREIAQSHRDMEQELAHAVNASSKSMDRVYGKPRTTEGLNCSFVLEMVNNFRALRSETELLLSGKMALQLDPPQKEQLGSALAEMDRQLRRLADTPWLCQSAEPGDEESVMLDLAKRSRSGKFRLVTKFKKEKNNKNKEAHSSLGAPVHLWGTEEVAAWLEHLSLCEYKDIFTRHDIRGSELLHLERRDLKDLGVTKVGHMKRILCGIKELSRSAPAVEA

[2] = molecular target: diacylglycerol kinase type γ (Homo sapiens, UniProt P49619); assay: Specificity test at recombinant diacylglycerol kinase type γ; type: biochemical; settings: at concentrations up to 100 μM
[3] = molecular target: diacylglycerol kinase type ζ (Homo sapiens, UniProt Q13574); assay: Specificity test at recombinant diacylglycerol kinase type ζ; type: biochemical; settings: at concentrations up to 100 μM
mouse SphK2 = molecular target: T2, mouse SphK2 (Mus musculus, UniProt Q9JIA7); assay: Sphingosine kinase assay, recombinant SphK2; type: biochemical; settings: for Inhibition of SphK2: at concentrations up to 100 μM
T2 sequence (Q9JIA7 1-617): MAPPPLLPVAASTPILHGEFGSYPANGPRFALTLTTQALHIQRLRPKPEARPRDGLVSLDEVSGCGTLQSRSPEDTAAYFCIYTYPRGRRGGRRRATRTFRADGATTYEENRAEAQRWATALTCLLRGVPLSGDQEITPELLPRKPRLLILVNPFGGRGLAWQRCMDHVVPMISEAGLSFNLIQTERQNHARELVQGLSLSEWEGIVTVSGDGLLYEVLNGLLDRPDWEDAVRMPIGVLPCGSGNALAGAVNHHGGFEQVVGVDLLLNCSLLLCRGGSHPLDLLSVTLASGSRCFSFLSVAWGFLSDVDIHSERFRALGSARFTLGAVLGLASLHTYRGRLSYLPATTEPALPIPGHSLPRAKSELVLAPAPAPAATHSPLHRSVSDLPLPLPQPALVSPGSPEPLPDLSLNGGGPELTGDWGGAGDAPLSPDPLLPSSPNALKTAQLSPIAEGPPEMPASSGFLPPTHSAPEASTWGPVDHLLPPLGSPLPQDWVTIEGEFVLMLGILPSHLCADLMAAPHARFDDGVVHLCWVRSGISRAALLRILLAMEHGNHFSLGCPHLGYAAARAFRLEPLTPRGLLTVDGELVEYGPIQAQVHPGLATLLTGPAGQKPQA

PKCα = PKCα (Homo sapiens, UniProt P17252); assay: Specificity test at PKCα; type: biochemical; settings: at concentrations up to 10 μM
Human SphK1 = Human SphK1 (Homo sapiens, UniProt Q9NYA1); assay: Sphingosine kinase assay, recombinant SphK1; type: biochemical; settings: for Inhibition of SphK1: at concentrations up to 100 μM
SphKs = settings: cited from earlier work
SphK1 = settings: read-out: KM of SphK1 for sphingosine; cited from earlier work
SphK2 = settings: read-out: KM of SphK2 for sphingosine; cited from earlier work
[4] = test system: vascular smooth muscle cells; assay: Cell viability / cytotoxic response, Promega MultiTox-Fluor Assay; type: cell-based; settings: 0.001 μM – 100 μM, Figure 3F
Procedure, shortened: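 Rat aortic vascular smooth muscle cells, cultured in vitro. Test compound applied at 0.001–100 μM, with 20 μM cyclosporine A as comparator. Cytotoxicity read with the MultiTox-Fluor fluorescence kit. N=3 biological replicates; mean ± st dev; P < 0.05 marked.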

[5] = test system: vascular smooth muscle cells; assay: Smooth muscle cell proliferation, BrdU incorporation; type: cell-based, rat; settings: pre-treated 30 min, 10% serum 24 hours, Figure 3D
Procedure, shortened: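 Rat aortic vascular smooth muscle cells were pre-treated 30 min with a dose range of test compound, then stimulated with 10% FBS for 24 h. Proliferation was read as BrdU (10 μM) incorporation by immunoassay. N=6 biological replicates; mean ± st dev; P < 0.05 marked.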

[6] = test system: vascular smooth muscle cells; assay: Intracellular S1P concentration by LC/MS in serum-stimulated smooth muscle cells; type: cell-based, rat; settings: pre-treated 30 min, then 10% serum; Figure 3C
Procedure, shortened: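 Rat aortic smooth muscle cells were pre-treated with test compound for 30 min, then given 10% FBS for 12 h. Cells were washed in PBS and scraped into ice-cold MeOH, then extracted with CHCl3/0.1 M HCl containing 50 pmol C17 S1P internal standard. The organic phase was acetylated (acetic anhydride/pyridine). Analysis used C8 LC with […] ESI-MS/MS (BisAcS1P 462/402), quantified against calibration curves. N=2 biological replicates; mean ± st dev.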

[7] = test system: vascular smooth muscle cells; assay: Cytotoxicity on visual microscopic inspection; type: cell-based; settings: 10% FBS + compound (10 μM), light microscopy; Figure 3E
Procedure, shortened: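 Rat aortic vascular smooth muscle cells were imaged by light microscopy at 20× magnification. Conditions were untreated control, 10% FBS, and 10% FBS plus test compound at 10 μM. Cytotoxicity was judged by visual inspection.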

[8] = in water and DMSO; cited from earlier work
[9] = substrate: CCCCCCCCCCCCC/C=C/[C@@H](O)[C@@H](N)CO; assay: Sphingosine kinase assay, recombinant SphK1; type: biochemical, human; settings: other: substrate D-erythro-sphingosine, absence of inhibitor
[10] = substrate: CCCCCCCCCCCCC/C=C/[C@@H](O)[C@@H](N)CO; assay: Sphingosine kinase assay, recombinant SphK2; type: biochemical, mouse; settings: other: substrate D-erythro-sphingosine, absence of inhibitor

Chain of diacylglycerol kinase type ζ (Q13574 whole entry): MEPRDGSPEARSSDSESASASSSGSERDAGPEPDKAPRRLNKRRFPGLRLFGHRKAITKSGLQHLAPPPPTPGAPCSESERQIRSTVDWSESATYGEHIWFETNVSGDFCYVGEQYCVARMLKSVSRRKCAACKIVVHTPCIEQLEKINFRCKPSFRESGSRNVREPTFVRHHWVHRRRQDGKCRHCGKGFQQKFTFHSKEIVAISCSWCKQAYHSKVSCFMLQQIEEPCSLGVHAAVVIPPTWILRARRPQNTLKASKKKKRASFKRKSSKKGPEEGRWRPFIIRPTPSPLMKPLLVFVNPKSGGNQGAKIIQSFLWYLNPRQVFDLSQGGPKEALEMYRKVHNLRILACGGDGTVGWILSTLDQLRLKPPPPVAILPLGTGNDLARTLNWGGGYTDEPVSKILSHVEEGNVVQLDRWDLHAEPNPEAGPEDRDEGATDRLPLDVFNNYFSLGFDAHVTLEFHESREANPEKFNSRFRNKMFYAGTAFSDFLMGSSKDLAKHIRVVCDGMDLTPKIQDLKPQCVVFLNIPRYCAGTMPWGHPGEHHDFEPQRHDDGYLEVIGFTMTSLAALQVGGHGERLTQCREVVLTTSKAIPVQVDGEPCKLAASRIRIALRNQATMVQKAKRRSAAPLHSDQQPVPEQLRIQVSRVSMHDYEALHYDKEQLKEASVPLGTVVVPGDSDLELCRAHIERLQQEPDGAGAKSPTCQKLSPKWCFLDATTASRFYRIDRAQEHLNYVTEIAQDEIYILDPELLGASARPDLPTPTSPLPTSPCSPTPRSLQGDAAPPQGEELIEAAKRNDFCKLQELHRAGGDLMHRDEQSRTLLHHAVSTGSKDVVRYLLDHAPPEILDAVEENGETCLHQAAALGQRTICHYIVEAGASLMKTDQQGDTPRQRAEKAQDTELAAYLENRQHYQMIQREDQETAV
Chain of diacylglycerol kinase type γ (P49619 whole entry): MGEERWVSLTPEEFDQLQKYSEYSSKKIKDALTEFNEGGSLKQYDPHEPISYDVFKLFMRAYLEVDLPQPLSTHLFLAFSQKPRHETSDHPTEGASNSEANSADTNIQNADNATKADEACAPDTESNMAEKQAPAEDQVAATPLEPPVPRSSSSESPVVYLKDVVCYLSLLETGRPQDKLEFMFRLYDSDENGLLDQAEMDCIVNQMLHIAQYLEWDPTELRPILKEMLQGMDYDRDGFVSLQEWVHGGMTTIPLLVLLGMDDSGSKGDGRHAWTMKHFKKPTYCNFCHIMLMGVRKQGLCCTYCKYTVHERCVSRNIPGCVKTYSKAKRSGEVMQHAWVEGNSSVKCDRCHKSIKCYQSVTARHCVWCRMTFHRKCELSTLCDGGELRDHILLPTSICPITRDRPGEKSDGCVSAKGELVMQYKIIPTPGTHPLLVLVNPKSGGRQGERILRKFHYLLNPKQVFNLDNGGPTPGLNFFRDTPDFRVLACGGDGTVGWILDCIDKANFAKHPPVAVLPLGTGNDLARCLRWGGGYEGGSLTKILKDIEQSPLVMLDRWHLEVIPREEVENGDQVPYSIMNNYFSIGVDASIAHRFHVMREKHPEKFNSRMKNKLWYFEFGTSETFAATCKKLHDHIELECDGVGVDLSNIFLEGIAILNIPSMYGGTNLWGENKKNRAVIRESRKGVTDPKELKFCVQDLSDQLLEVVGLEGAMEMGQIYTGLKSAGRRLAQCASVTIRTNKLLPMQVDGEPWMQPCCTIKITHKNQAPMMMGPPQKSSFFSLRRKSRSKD

## CCCCCCCCCCCCc1ccc(NC(=O)C2(C(=N)N)CC2)cc1.Cl [compound 28, 1-carbamimidoyl-N-(4-dodecylphenyl)cyclopropanecarboxamide hydrochloride]
[1]
  Inhibition of diacylglycerol kinase type δ1: no inhibition
[2]
  Inhibition of diacylglycerol kinase type γ: no inhibition
[3]
  Inhibition of diacylglycerol kinase type ζ: no inhibition
Mouse SphK2
  Ki: 6 µM
PKCα
  Inhibition of PKCα: no inhibition

## CCCCCCCCCCCCc1ccc(C(=O)NC2(C(=N)N)CC2)cc1.Cl [compound 23, N-(1-carbamimidoylcyclopropyl)-4-dodecylbenzamide hydrochloride]
[1]
  Inhibition of diacylglycerol kinase type δ1: no inhibition
[2]
  Inhibition of diacylglycerol kinase type γ: no inhibition
[3]
  Inhibition of diacylglycerol kinase type ζ: no inhibition
PKCα
  Inhibition of PKCα: no inhibition

## CCCCCCCCc1ccc(C(=O)N[C@@H](C)C(=O)O)cc1 [compound 12, (S)-2-(4-octylbenzamido)propanoic acid]
Human SphK1
  Inhibition of SphK1: no inhibition
Mouse SphK2
  Inhibition of SphK2: no inhibition

## CCCCCCCCCCCCC/C=C/[C@@H](O)[C@H](N)CO [D-(+)-threo-sphingosine]
SphKs
  Inhibition of the SphKs: weak inhibitor

## CCCCCCCCCCCCC/C=C/[C@@H](O)[C@@H](N)CO [Sphingosine, D-erythro-sphingosine]
SphK1
  Km: ~10 µM
SphK2
  Km: ~5 µM

## CCCCCCCCc1ccc(C(=O)N[C@@H](C)C(=N)N)cc1.Cl [compound 9, (S)-N-(1-amino-1-iminopropan-2-yl)-4-octylbenzamide hydrochloride]
[4]
  Cytotoxicity/death in cell viability assay: did not induce cytotoxicity/death
Human SphK1
  Ki: 55 µM
[5]
  Blocked serum-induced smooth muscle cell proliferation: blocked
[6]
  Serum-induced changes in S1P intracellular concentration: blocked
[7]
  Cytotoxicity on visual microscopic inspection: not cytotoxic
Mouse SphK2
  Ki: 20 µM

## CCCCCCCCc1ccc(C(=O)N[C@@H](C)C(N)=O)cc1 [compound 13, (S)-N-(1-amino-1-oxopropan-2-yl)-4-octylbenzamide]
Human SphK1
  Inhibition of SphK1: no inhibition
Mouse SphK2
  Inhibition of SphK2: no inhibition

## Cn1cc(NC(=O)c2cc(NC(=O)c3cc(NC=O)cn3C)cn2C)cc1C(=O)NCCC(=N)N [Distamycin A]
[8]
  pKa: 11.6

B1: Human SphK1 (Homo sapiens) (protein)
chain: MDPAGGPRGVLPRPCRVLVLLNPRGGKGKALQLFRSHVQPLLAEAEISFTLMLTERRNHARELVRSEELGRWDALVVMSGDGLMHEVVNGLMERPDWETAIQKPLCSLPAGSGNALAASLNHYAGYEQVTNEDLLTNCTLLLCRRLLSPMNLLSLHTASGLRLFSVLSLAWGFIADVDLESEKYRRLGEMRFTLGTFLRLAALRTYRGRLAYLPVGRVGSKTPASPVVVQQGPVDAHLVPLEEPVPSHWTVVPDEDFVLVLALLHSHLGSEMFAAPMGRCAAGVMHLFYVRAGVSRAMLLRLFLAMEKGRHMEYECPYLVYVPVVAFRLEPKDGKGVFAVDGELMVSEAVQGQVHPNYFWMVSGCVEPPPSWKPQQMPPPEEPL
[9]
  Km: 10 µM

B2: mouse SphK2 (Mus musculus) (protein)
chain: MAPPPLLPVAASTPILHGEFGSYPANGPRFALTLTTQALHIQRLRPKPEARPRDGLVSLDEVSGCGTLQSRSPEDTAAYFCIYTYPRGRRGGRRRATRTFRADGATTYEENRAEAQRWATALTCLLRGVPLSGDQEITPELLPRKPRLLILVNPFGGRGLAWQRCMDHVVPMISEAGLSFNLIQTERQNHARELVQGLSLSEWEGIVTVSGDGLLYEVLNGLLDRPDWEDAVRMPIGVLPCGSGNALAGAVNHHGGFEQVVGVDLLLNCSLLLCRGGSHPLDLLSVTLASGSRCFSFLSVAWGFLSDVDIHSERFRALGSARFTLGAVLGLASLHTYRGRLSYLPATTEPALPIPGHSLPRAKSELVLAPAPAPAATHSPLHRSVSDLPLPLPQPALVSPGSPEPLPDLSLNGGGPELTGDWGGAGDAPLSPDPLLPSSPNALKTAQLSPIAEGPPEMPASSGFLPPTHSAPEASTWGPVDHLLPPLGSPLPQDWVTIEGEFVLMLGILPSHLCADLMAAPHARFDDGVVHLCWVRSGISRAALLRILLAMEHGNHFSLGCPHLGYAAARAFRLEPLTPRGLLTVDGELVEYGPIQAQVHPGLATLLTGPAGQKPQA
[10]
  Km: 5 µM
